The structures appear in SMILES notation. A value given as a limit tells only on which side of the number the result lay.

One series has as its target T1, Orexin receptor type 2 (Homo sapiens, UniProt O43614).
T1 sequence (O43614 whole entry): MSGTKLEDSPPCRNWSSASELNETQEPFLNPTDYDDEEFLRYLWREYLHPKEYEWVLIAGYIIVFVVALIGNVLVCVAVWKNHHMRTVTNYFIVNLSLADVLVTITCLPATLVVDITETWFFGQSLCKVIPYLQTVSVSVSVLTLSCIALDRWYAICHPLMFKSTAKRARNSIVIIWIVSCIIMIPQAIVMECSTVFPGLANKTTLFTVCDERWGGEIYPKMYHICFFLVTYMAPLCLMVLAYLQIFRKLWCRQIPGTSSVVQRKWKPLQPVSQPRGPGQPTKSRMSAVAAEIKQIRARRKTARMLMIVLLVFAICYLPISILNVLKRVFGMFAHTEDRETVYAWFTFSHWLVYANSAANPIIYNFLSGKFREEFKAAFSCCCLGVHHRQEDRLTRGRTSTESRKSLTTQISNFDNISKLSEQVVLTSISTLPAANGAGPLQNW
Briefly: Binding affinity to human OX2R.

Series [1] in a line: Drug concentration in Sprague-Dawley rat brain at 30 mg/kg, po after 0.5 hrs by LC-MS/MS analysis. The format is ADME, organism-based. The settings on record: read-out: Ct. The essentials: (§1)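 Brain and plasma levels (ng/mL) sampled 0.5 h after oral dosing at 10 or 30 mg/kg, alongside the ex vivo tenia tecta occupancy study.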
The nature of series [2]: Ex vivo receptor occupancy at OX1R in Sprague-Dawley rat brain tenia tecta using [3H]SB-674042 labelling at 30 mg/kg, po measured after 2 hrs by autoradiography. In kind it is functional. The essentials:
(§2)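 Ex vivo OX1R binding autoradiography in rat tenia tecta after a 30 mg/kg po dose; percent occupancy read at 0.5 and 2 h.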

Series [3] in a line: Ex vivo receptor occupancy at OX1R in Sprague-Dawley rat brain tenia tecta using [3H]SB-674042 labelling at 30 mg/kg, po measured after 0.5 hrs by autoradiography. The format is functional. The essentials: as §2
Series [4] is described as follows: Drug concentration in Sprague-Dawley rat plasma at 30 mg/kg, po after 0.5 hrs by LC-MS/MS analysis. The format is ADME, organism-based. The essentials: as §1
Series [5] addresses T2, Orexin/Hypocretin receptor type 1 (Homo sapiens, UniProt O43613).
T2 sequence (O43613 whole entry): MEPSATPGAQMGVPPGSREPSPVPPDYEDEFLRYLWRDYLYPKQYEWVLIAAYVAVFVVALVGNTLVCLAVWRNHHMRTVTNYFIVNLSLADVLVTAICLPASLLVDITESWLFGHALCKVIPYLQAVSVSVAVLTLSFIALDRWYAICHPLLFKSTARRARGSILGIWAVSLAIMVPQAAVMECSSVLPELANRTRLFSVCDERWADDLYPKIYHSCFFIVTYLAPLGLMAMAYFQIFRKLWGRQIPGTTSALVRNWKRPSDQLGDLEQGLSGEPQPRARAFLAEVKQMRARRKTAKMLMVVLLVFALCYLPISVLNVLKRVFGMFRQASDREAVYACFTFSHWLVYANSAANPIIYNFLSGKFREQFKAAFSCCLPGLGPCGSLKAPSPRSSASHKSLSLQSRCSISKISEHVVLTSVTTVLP
Briefly: Binding affinity to human […].

Series [6] can be described thus: Stability in human liver microsomes assessed as extraction ratio. In kind it is ADME, Microsome. Particulars: read-out: ERH. The essentials: (§3)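 Metabolic stability in human or rat liver microsomes, expressed as extraction ratios.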
Background: Liver microsomes are vesicles of endoplasmic reticulum, rich in cytochrome P450 enzymes.

A short description of series [7]: Stability in rat liver microsomes assessed as extraction ratio. The format is ADME, Microsome. The settings on record: read-out: ERH. The essentials: as §3
Series [8] can be described thus: Drug concentration in Sprague-Dawley rat plasma at 10 mg/kg, po after 0.5 hrs by LC-MS/MS analysis. The format is ADME, organism-based. The essentials:
as §1

Series [9] in a line: Ex vivo receptor occupancy at OX1R in Sprague-Dawley rat brain tenia tecta using [3H]SB-674042 labelling at 10 mg/kg, po measured after 2 hrs by autoradiography. In kind it is functional. The essentials:
(§4)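 Rats received a single oral dose, and OX1R occupancy was measured by ex vivo binding autoradiography in brain tenia tecta sections at 0.5, 2 and 6 h after dosing. Occupancy is expressed as percent. Brain and plasma drug levels (ng/mL) were also sampled at the 0.5 h time point.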

A short description of series [10]: Ex vivo receptor occupancy at OX1R in Sprague-Dawley rat brain tenia tecta using [3H]SB-674042 labelling at 10 mg/kg, po measured after 0.5 hrs by autoradiography. In kind it is functional. The essentials: as §4
Series [11] can be described thus: Ex vivo receptor occupancy at OX1R in Sprague-Dawley rat brain tenia tecta using [3H]SB-674042 labelling at 10 mg/kg, po measured after 6 hrs by autoradiography. The format is functional. The essentials:
as §4

The nature of series [12]: Drug concentration in Sprague-Dawley rat brain at 10 mg/kg, po after 0.5 hrs by LC-MS/MS analysis. Particulars: read-out: Ct. In kind it is ADME, organism-based. The essentials: as §1

As to `Cc1ccc(-n2nccn2)c(C(=O)N2C3CCC2C(COc2ccc(F)cn2)C3)c1` (racemic), at Orexin receptor type 2, the Ki (in general, a measure of affinity in units of concentration, obtained from inhibition or displacement) was found to be 0.072 µM. The concentration at 0.5 h in [1] is 16 ng/mL; in series [4] it was 55 ng/mL. In addition, the figures for the Activity in [2] and in [3] were 43% and 49%, respectively.
In the case of `Cc1ccc(-n2nccn2)c(C(=O)N2[C@@H]3CC[C@H]2[C@H](COc2ccc(F)cn2)C3)n1`, the concentration at 0.5 h in [1] is 313 ng/mL; in series [4], 930 ng/mL. Moreover, the Activity in series [2] worked out at 30%; in series [3] it was 50%.
As for `O=C(c1nccc2[nH]cnc12)N1CCC(F)(F)[C@@H](Oc2ccc3ccccc3n2)C1`, the Ki in series [5] amounted to 0.0052 µM.
Regarding `Cc1ccc(-c2ncccn2)c(C(=O)N2C3CCC2C(COc2ccc(F)cn2)C3)c1` (racemic), the results for the hepatic extraction ratio in [6] and in [7] were 0.91 and 0.89, respectively. Also, the Ki at Orexin receptor type 2 was found to be 0.04 µM; in series [5] it was 0.0087 µM.
In turn, `O=C(c1ccccc1-n1nccn1)N1C2CCC1C(Nc1ncc(C(F)(F)F)cn1)C2` (racemic) gave a Ki in [5] of 0.18 µM.
Consider `O=C(c1ccccc1-n1nccn1)N1C2CCC1C(Oc1ccc(C(F)(F)F)cn1)C2` (racemic), for which the Ki at Orexin receptor type 2 was 2.7 µM; in series [5], 0.13 µM.
With `O=C(c1ccccc1-c1cccs1)N1C2CCC1C(COc1ccc(F)cn1)C2` (racemic), the hepatic extraction ratio was above 0.95 in series [6] and above 0.92 in series [7]. Besides, the Ki on Orexin receptor type 2 worked out at 0.013 µM.
Regarding `O=C(c1cccn2ccnc12)N1CCC(F)(F)[C@@H](Oc2ccc3ccccc3n2)C1`, the Ki on Orexin receptor type 2 was determined as 1.01 µM; in series [5], 0.0018 µM.
Consider `O=C(c1cccc(F)c1-c1ncccn1)N1C2CCC1C(Oc1ccc(C(F)(F)F)cn1)C2` (racemic), for which the results for the Ki (on Orexin receptor type 2; in series [5]) were above 10 µM and 0.13 µM, respectively.
For the compound `O=C(c1cccc(F)c1-c1ncccn1)N1[C@@H]2CC[C@H]1[C@H](Nc1ncc(C(F)(F)F)cc1Cl)C2`, the hepatic extraction ratio in series [6] is 0.61; in series [7], 0.83. The inhibition constant Ki at Orexin receptor type 2 stood at 0.54 µM; in series [5], 0.014 µM.
The matching figures for `O=C(c1ccccc1-n1nccn1)N1C2CCC1C(Nc1cnc(C(F)(F)F)cn1)C2` (racemic): 0.36, 0.55, 1.25 µM and 0.062 µM.
In the case of `Cc1ccc(-n2nccn2)c(C(=O)N2[C@@H]3CC[C@H]2[C@H](COc2ccccn2)C3)n1`, the concentration at 0.5 h in [1] is 8 ng/mL; in series [4], 118 ng/mL. The Activity in series [2] stood at 20%; in series [3], 50%.
`O=C(c1cccc(F)c1-c1ncccn1)N1C2CCC1C(Oc1cnc(C(F)(F)F)cn1)C2` (racemic): the Ki on Orexin receptor type 2 stood at 5.5 µM; in [5] it was 0.1 µM.
The like results for `O=C(c1cc(F)ccc1-c1ncccn1)N1[C@@H]2CC[C@H]1[C@H](Nc1cnc(C(F)(F)F)cn1)C2` were, in that order, 0.73 µM and 0.065 µM.
As for `COc1ccc(C[C@H]2c3cc(OC)c(OC)cc3CCN2[C@@H](C(=O)NC(C)C)c2ccccc2)cc1OC`, in series [5], the affinity, expressed as Ki, was 0.006 µM.
For `O=C(c1ccccc1-n1nccn1)N1C2CCC1C(Nc1ccc(C(F)(F)F)cn1)C2` (racemic), the hepatic extraction ratio in series [6] worked out at 0.69; in [7], 0.87. The figures for the Ki (at Orexin receptor type 2; in series [5]) were 1.4 µM and 0.052 µM, respectively.
On to `Cc1ccc(-n2nccn2)c(C(=O)N2C3CCC2C(Nc2ccc(C(F)(F)F)cn2)C3)n1` (racemic), for which the values for the hepatic extraction ratio in series [6] and in [7] were 0.93 and above 0.92, respectively. Further, in series [5], the inhibitory constant (Ki) is 0.075 µM.
Regarding `O=C(c1cc(F)ccc1-n1nccn1)N1C2CCC1C(COc1ccc(F)cn1)C2` (racemic), the hepatic extraction ratio in [6] is 0.81; in series [7], 0.8. The Ki on Orexin receptor type 2 is 0.2 µM; in series [5], 0.059 µM.
The matching figures for `O=C(c1ccccc1-n1nccn1)N1[C@@H]2CC[C@H]1[C@H](Nc1cnc(C(F)(F)F)cn1)C2`: below 0.3, 0.31, 0.77 µM and 0.03 µM.
With `Cc1ccc(-n2nccn2)c(C(=O)N2C3CCC2C(COc2ccc(C(F)(F)F)cn2)C3)n1` (racemic), the Ki at Orexin receptor type 2 worked out at 0.42 µM; in series [5], 0.5 µM.
In the case of `O=C(c1c(F)cccc1-c1ncccn1)N1[C@@H]2CC[C@H]1[C@H](Nc1cnc(C(F)(F)F)cn1)C2`, the concentration at 0.5 h was found to be 1600 ng/mL in [8] and 654 ng/mL in [12]. Also, the Activity in [9] is 43%; in series [10] it was 51%; in [11], 29%. The compound further came in with a Ki on Orexin receptor type 2 of 0.56 µM.
For the compound `Cc1ccc(-c2ncccn2)c(C(=O)N2[C@@H]3CC[C@H]2[C@H](COc2ccccn2)C3)n1`, the hepatic extraction ratio in series [6] was 0.61; in series [7] it was 0.82. The results for the Ki (on Orexin receptor type 2; in [5]) were 0.23 µM and 0.019 µM, respectively.
Take `O=C(c1cccc(F)c1-c1ncccn1)N1[C@@H]2CC[C@H]1[C@H](Nc1ccc(C(F)(F)F)cn1)C2`: the results for the hepatic extraction ratio in series [6] and in [7] were 0.75 and 0.82, respectively. Further, the concentration at 0.5 h in series [8] is 586 ng/mL; in series [12] it was 72 ng/mL. Moreover, the Activity in series [9] is given as 69%; in series [10], 70%; in series [11], 21%.
As for `O=C(c1cc(F)ccc1-c1ncccn1)N1C2CCC1C(COc1ccc(F)cn1)C2` (racemic), the hepatic extraction ratio in series [6] came to 0.81; in series [7], 0.76. The Ki at Orexin receptor type 2 worked out at 0.16 µM; in series [5], 0.041 µM.
As to `O=C(c1ccc(F)cc1-c1ncccn1)N1[C@@H]2CC[C@H]1[C@H](Nc1cnc(C(F)(F)F)cn1)C2`, the hepatic extraction ratio in series [6] came out at 0.81; in series [7] it was 0.76. Also, the figures for the Ki (at Orexin receptor type 2; in series [5]) were 1.7 µM and 0.061 µM, respectively. Further, the concentration at 0.5 h in [1] was determined as 37 ng/mL; in series [4], 257 ng/mL. Also, the Activity is given as 17% in [2] and 75% in series [3].

The record behind these values is ChEMBL document CHEMBL4725448, “Substituted Azabicyclo[2.2.1]heptanes as Selective Orexin-1 Antagonists: Discovery of JNJ-54717793” (ACS Med Chem Lett, 2020).
